Laboratory results as given in publication PMC4651454 (Journal of virology & antiviral research, 2014).

What was measured:
HCV genotype 1 patients = conditions: supplemented group, HCV genotype 1, PEG-IFN/RBV; controls 42%, P<0.001; cited from earlier work
[1] = tested on: JC1-Luc2a (electroporation); assay: JC1-Luc2a transfected; assay type: cell-based; conditions: Hepatitis C virus
[2] = tested on: full-length genotype 1b replicon; conditions: ref 20 (Yano et al.); cited from earlier work
in vitro = assay type: cell-based; conditions: human, CC50 μM (±S.D)
Huh7.5.1 cells [3] = assay: in vitro; assay type: cell-based; conditions: human, 120 h
JC1-Luc2a (infection) = assay: JC1-Luc2a infectious virus luciferase assay; assay type: cell-based; conditions: Hepatitis C virus
Huh7.5.1 cells [4] = assay: Microarray gene expression; assay type: cell-based, human
Procedure, shortened: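 Huh7.5.1 cells were JC1-Luc2a-transfected or mock-transfected, cultured 4 days, then plated. 1,25(OH)2D3 was added at staggered times to give 6, 12, 24, 72 or 120 h exposures, with RNA harvested at 120 h (day 9). Biotinylated cRNA (250 ng total RNA input; 750 ng hybridized) was run on HumanHT-12 v4 chips, 18-20 h at 58°C, with Cy3 detection. Data were LOESS-normalized and compared against uninfected untreated cells.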

HCV core protein = HCV core protein immunoblot in JC1-Luc2a electroporated Huh7.5.1 cells; assay type: cell-based, hepatitis C virus; conditions: 10 μM 1,25(OH)2D3, 10 IU/mL IFN-α, 72 hours, compared to untreated cells
Procedure, shortened: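 Huh7.5.1 cells electroporated with JC1-Luc2a were incubated for 72 h without drug, with 10 µM 1,25(OH)2D3, with 10 IU/mL IFN-α, or with both. Confluent plates were trypsinized, counted and lysed in equal RIPA volumes. Each condition was run in triplicate. Lysates were run on 12% Bis-Tris SDS-PAGE and transferred to nitrocellulose. Core (anti-core, epitope aa 7-50) and β-actin were detected with goat anti-mouse IgG, and band density was quantified.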

[5] = tested on: HCV infected Huh7.5.1 cells; assay: RT-qPCR of selected genes in HCV infected cells; assay type: cell-based, human; conditions: 10 μM, over IFN-α treated cells (p=0.032)
Procedure, shortened: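 HCV-infected Huh7.5.1 cells were prepared as for the microarray and treated for 6 or 72 h with 1,25(OH)2D3 (4 or 10 µM) and IFN-α (1 or 10 IU/mL), alone or combined. Cultures were run in triplicate. RNA was reverse-transcribed and measured by TaqMan RT-qPCR in duplicate reactions, normalized to GAPDH. Fold change versus untreated infected culture was calculated by 2^-ΔΔCt. Means with 1 standard deviation were compared by Student t-test.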

[6] = tested on: BM4-5 FEO (genotype 1b) replicon; assay: Synergy of 1,25; assay type: cell-based, hepatitis C virus
HCV = conditions: ref 23 (Matsumura et al.); cited from earlier work

For `C=C1CC[C@H](O)C/C1=C/C=C1\CCC[C@]2(C)[C@@H]([C@H](C)/C=C/[C@H](C)C(C)C)CC[C@@H]12` [vitamin D], the SVR rate (HCV genotype 1 patients) is listed as 86%.

In the case of `C=C1CC[C@H](O)C/C1=C/C=C1\CCC[C@]2(C)[C@@H]([C@H](C)/C=C/[C@H](C)C(C)C)CC[C@@H]12` [Vitamin D2], the EC50 ([1]; 72 h) is listed as 18.6 µM, the EC50 ([1]; 120 h) is listed as 21.4 µM and the “EC50, inhibition of HCV RNA replication” value [2] is listed as 1.6 µg/mL. For the same compound, the CC50 at 72 h (in vitro) was 53.9 µM, the CC50 (Huh7.5.1 cells [3]) was 41.9 µM and the EC50 (JC1-Luc2a (infection); 72 h) was 5.72 µM. It also gave an EC50 (JC1-Luc2a (infection); 120 h) of 4.41 µM.

In the case of `C=C1/C(=C\C=C2/CCC[C@]3(C)[C@@H]([C@H](C)CCCC(C)(C)O)CC[C@@H]23)C[C@@H](O)C[C@@H]1O` [1,25(OH)2D3, 1,25-dihydroxyvitamin D3], the EC50 ([1]; 72 h) is reported as 2.92 µM, the EC50 ([1]; 120 h) is reported as 2.95 µM and the HIF1a expression (Huh7.5.1 cells [4]; HCV naïve cells) is reported as “strongly up regulated”. For the same compound, the GPR37 expression (Huh7.5.1 cells [4]; progressive in vitro exposure) was “markedly up regulated”, the CCL20 gene expression (Huh7.5.1 cells [4]; shortly after treatment) was “higher gene expression” and the SLC30A10 expression (Huh7.5.1 cells [4]; uninfected and infected cells) was “increased”. The “HCV core protein expression by immunoblot” value (HCV core protein) was “Mild reduction”, the CC50 at 72 h (in vitro) was 17.3 µM and the CC50 (Huh7.5.1 cells [3]) was 22.8 µM. For the same compound, the “HIF1a mRNA expression, RT-qPCR” value [5] was “up-regulation”, the EC50 ([6]; Hepatitis C virus, GETYPE1B, BM4-5, read-out: EC50 (used for synergy dosing)) was 1 µM and the EC50 (JC1-Luc2a (infection); 72 h) was 1.19 µM. For the same compound, the EC50 (JC1-Luc2a (infection); 120 h) was 1.07 µM.

For `C=C1CC[C@H](O)C/C1=C/C=C1\CCC[C@]2(C)[C@@H]([C@H](C)CCCC(C)C)CC[C@@H]12` [Vitamin D3], the EC50 ([1]; 72 h) was 13 µM, the EC50 ([1]; 120 h) was 12.6 µM and the CC50 at 72 h (in vitro) was 50.3 µM. For the same compound, the CC50 (Huh7.5.1 cells [3]) was 54.9 µM, the EC50 (JC1-Luc2a (infection); 72 h) was 3.44 µM and the EC50 (JC1-Luc2a (infection); 120 h) was 2.78 µM.

In the case of IFN-α, the “HCV core protein expression by immunoblot” value (HCV core protein) is reported as “Mild reduction” and the “EC50 (used for synergy dosing)” value ([6]; BM4-5 FEO genotype 1b replicon) is reported as 1 IU/mL.

For `C=C1CC[C@H](O)C/C1=C/C=C1\CCC[C@]2(C)[C@@H]([C@H](C)CCCC(C)(C)O)CC[C@@H]12` [25(OH) D3], the “Inhibition of HCV in culture (in words)” value (HCV) is listed as “inhibited HCV in culture”.
